The source made the active and inactive calls. The calls are words filed in the database; no cut-off is given here.
Assays:
MCF7 [1] = assay: Antiproliferative activity against human MCF7 cells assessed as inhibition of cell growth at 1 to 10 uM incubated for 72 hrs by MTT assay; type: functional, cell-based; details: dose 1-10 µM
In short: (§1)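 Cells seeded at 1–4 × 10^4 cells/mL in RPMI 1640 with 10% FBS and 1 mM HEPES, 37 °C, 5% CO2. After 24 h, compounds added at various concentrations for 72 h; controls received 0.1% DMSO. Viable cells measured by MTT. Percent net growth calculated relative to control, correcting for initial absorbance. Mean ± SD (n = 3).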

MCF7 [2] = assay: Antiproliferative activity against human MCF7 cells assessed as inhibition of cell growth at 4 uM incubated for 72 hrs by MTT assay; type: functional; in short: as §1
PC-3 [3] = assay: Antiproliferative activity against human PC-3 cells assessed as inhibition of cell growth incubated for 72 hrs by MTT assay; type: functional, cell-based; details: dose 1-10 µM; in short: as §1
MCF7 [4] = assay: Antiproliferative activity against human MCF7 cells assessed as inhibition of cell growth incubated for 72 hrs by MTT assay; type: functional, cell-based; details: dose 1-10 µM; in short: as §1
MCF7 [5] = assay: Antiproliferative activity against human MCF7 cells assessed as inhibition of cell growth at 10 uM incubated for 72 hrs by MTT assay; type: functional; in short: as §1
PC-3 [6] = assay: Antiproliferative activity against human PC-3 cells assessed as inhibition of cell growth at 1 uM incubated for 72 hrs by MTT assay; type: functional; in short: as §1
PC-3 [7] = assay: Antiproliferative activity against human PC-3 cells assessed as inhibition of cell growth at 1 to 10 uM incubated for 72 hrs by MTT assay; type: functional, cell-based; details: dose 1-10 µM; in short: as §1
MCF7 [8] = assay: Antiproliferative activity against human MCF7 cells assessed as inhibition of cell growth at 4 to 10 uM incubated for 72 hrs by MTT assay; type: functional, cell-based; details: dose 4-10 µM; in short: as §1
PC-3 [9] = assay: Antiproliferative activity against human PC-3 cells assessed as inhibition of cell growth at 4 to 10 uM incubated for 72 hrs by MTT assay; type: functional, cell-based; details: dose 4-10 µM; in short: as §1
PC-3 [10] = assay: Antiproliferative activity against human PC-3 cells assessed as inhibition of cell growth at 10 uM incubated for 72 hrs by MTT assay; type: functional; in short: as §1
PC-3 [11] = assay: Antiproliferative activity against human PC-3 cells assessed as inhibition of cell growth at 4 uM incubated for 72 hrs by MTT assay; type: functional; in short: as §1
PC-3 [12] = assay: Inhibition of Akt phosphorylation in human PC-3 cells assessed as decrease in phosphorylated Akt level at 10 uM incubated for 72 hrs by immunoblotting analysis; type: cell-based
In short: (§2)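 Cells seeded at 2 × 10^4 cells/mL and grown 24 h, then given 10 μM compound or DMSO for 72 h. Whole-cell lysates prepared in NP40 buffer (25 mM Tris-HCl pH 8, 150 mM NaCl, 0.5% NP40, NaF, Na3VO4, protease inhibitors), quantified by BCA. Lysates run on SDS-PAGE and blotted. Probed for Bcl-2, Bcl-xL, ERK/p-ERK, Akt/p-Akt and β-actin. Control set to 1.0; mean ± SD (n = 3).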

MCF7 [13] = assay: Effect in Bcl-xL protein expression in human MCF7 cells at 10 uM incubated for 72 hrs by immunoblotting analysis; type: functional, cell-based; in short: as §2
[14] = molecular target: T1, Retinoic acid receptor RXR-alpha (Homo sapiens) (UniProt P19793); assay: Agonist activity at human RXR-alpha assessed as receptor transactivation at 500 to 20000 nM incubated for 24 hrs by luciferase reporter gene assay; details: dose 500-20000 nM
T1 sequence (whole entry): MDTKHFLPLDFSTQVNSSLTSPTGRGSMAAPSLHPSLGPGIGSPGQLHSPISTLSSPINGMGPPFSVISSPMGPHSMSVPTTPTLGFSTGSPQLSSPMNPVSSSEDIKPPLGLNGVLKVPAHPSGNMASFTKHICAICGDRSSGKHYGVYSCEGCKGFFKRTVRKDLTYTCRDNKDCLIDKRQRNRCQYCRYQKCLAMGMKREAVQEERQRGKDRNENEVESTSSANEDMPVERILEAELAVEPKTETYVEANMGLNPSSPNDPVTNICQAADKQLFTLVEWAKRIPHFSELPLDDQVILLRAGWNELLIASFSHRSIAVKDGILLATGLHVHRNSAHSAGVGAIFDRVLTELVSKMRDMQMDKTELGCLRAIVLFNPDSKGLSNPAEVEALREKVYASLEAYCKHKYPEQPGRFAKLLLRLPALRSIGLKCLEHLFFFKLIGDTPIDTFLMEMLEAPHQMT
In short: (§3)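 INDIGO RARα or RXRα reporter cells seeded, then medium containing compound added (0.5, 1, 4, 10, 20 μM); 24 h at 37 °C. Medium removed, luciferase detection reagent added, light emission read. 9-cis-retinoic acid (0.5–500 nM) served as positive control. Three replicate wells per vehicle control; mean ± SD (n = 3).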

MCF7 [15] = assay: Effect on Bcl-2 protein expression in human MCF7 cells at 10 uM incubated for 72 hrs by immunoblotting analysis; type: functional, cell-based; in short: as §2
PC-3 [16] = assay: Induction of autophagy in human PC-3 cells assessed as increase in LC3-II protein expression at 10 uM incubated for 72 hrs by immunoblotting analysis relative to control; type: functional
In short: (§4)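 Cells seeded at 2 × 10^4 cells/mL and grown 24 h at 37 °C in 5% CO2 in RPMI 1640 with 10% FBS and 1 mM HEPES. They were then treated 72 h with compound at 10 μM or with DMSO control. Whole-cell lysates were made in NP40 buffer, protein measured by BCA, and samples run on SDS-PAGE. LC3 was probed with β-actin as loading control. Control was set to 1.0; mean ± SD, n = 3.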

MCF7 [17] = assay: Induction of apoptosis in human MCF7 cells assessed as accumulation of cells at subG1 phase at 10 uM incubated for 24 hrs by propidium iodide staining based flow cytometry; type: functional, cell-based
In short: (§5)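 Cells seeded at 2 × 10^4 cells/mL and grown 24 h, then given 10 μM compound or DMSO for 24 h. Harvested cells fixed in 70% ethanol at 4 °C overnight, washed twice with PBS, and treated with 100 μg/mL RNase A (37 °C, 30 min). Stained with 10 μg/mL propidium iodide; cell cycle analysed by flow cytometry.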

[18] = molecular target: T2, Retinoic acid receptor alpha (Homo sapiens) (UniProt P10276); assay: Agonist activity at human RAR-alpha assessed as receptor transactivation at 500 to 20000 nM incubated for 24 hrs by luciferase reporter gene assay; details: dose 500-20000 nM; in short: as §3
T2 sequence (whole entry): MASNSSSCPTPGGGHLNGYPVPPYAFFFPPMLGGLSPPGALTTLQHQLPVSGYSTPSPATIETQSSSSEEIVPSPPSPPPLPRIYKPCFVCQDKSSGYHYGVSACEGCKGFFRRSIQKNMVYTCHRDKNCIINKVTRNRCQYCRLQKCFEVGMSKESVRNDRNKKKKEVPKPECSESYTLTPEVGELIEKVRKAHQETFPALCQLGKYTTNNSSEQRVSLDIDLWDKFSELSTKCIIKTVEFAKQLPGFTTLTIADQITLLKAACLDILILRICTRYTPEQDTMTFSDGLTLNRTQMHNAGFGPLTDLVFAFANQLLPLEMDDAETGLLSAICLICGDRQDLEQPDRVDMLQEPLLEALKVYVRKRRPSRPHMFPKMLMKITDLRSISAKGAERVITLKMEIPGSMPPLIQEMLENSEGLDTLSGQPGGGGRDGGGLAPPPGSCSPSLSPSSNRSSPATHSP

MCF7 [19] = assay: Induction of autophagy in human MCF7 cells assessed as increase in LC3-II protein expression at 10 uM incubated for 72 hrs by immunoblotting analysis relative to control; type: functional; in short: as §4
MCF7 [20] = assay: Induction of cell cycle arrest in human MCF7 cells at 10 uM incubated for 24 hrs by propidium iodide staining based flow cytometry; type: functional; in short: as §5
PC-3 [21] = assay: Inhibition of ERK phosphorylation in human PC-3 cells at 10 uM incubated for 72 hrs by immunoblotting analysis; type: cell-based; in short: as §2
MCF7 [22] = assay: Inhibition of ERK phosphorylation in human MCF7 cells at 10 uM incubated for 72 hrs by immunoblotting analysis; type: cell-based; in short: as §2
PC-3 [23] = assay: Induction of apoptosis in human PC-3 cells assessed as accumulation of cells at subG1 phase at 10 uM incubated for 24 hrs by propidium iodide staining based flow cytometry; type: functional, cell-based; in short: as §5
MCF7 [24] = assay: Inhibition of Akt phosphorylation in human MCF7 cells assessed as decrease in phosphorylated Akt level at 10 uM incubated for 72 hrs by immunoblotting analysis; type: cell-based; in short: as §2
PC-3 [25] = assay: Induction of cell cycle arrest in human PC-3 cells at 10 uM incubated for 24 hrs by propidium iodide staining based flow cytometry; type: functional; in short: as §5
PC-3 [26] = assay: Effect in Bcl-2 protein expression in human PC-3 cells at 10 uM incubated for 72 hrs by immunoblotting analysis; type: functional, cell-based; in short: as §2
PC-3 [27] = assay: Effect in Bcl-xL protein expression in human PC-3 cells at 10 uM incubated for 72 hrs by immunoblotting analysis; type: functional, cell-based; in short: as §2

In the case of `COC(=O)CCCCCCCCCNc1ccc(O)cc1`, the Activity (MCF7 [1]) is reported as “inactive”.

With `CCCCCCCCNc1ccc(O)cc1` the inhibition at 4 µM (MCF7 [2]) was 14%, the Activity (PC-3 [3]) was “Dose-Dependent Effect” and the Activity (MCF7 [4]) was “Dose-Dependent Effect”. For the same molecule, the inhibition at 10 µM (MCF7 [5]) was 45% and the inhibition at 1 µM (PC-3 [6]) was 33%.

For `O=C(O)CCCCCCCCCCCNc1ccc(O)cc1`, the Activity (PC-3 [7]) was “inactive” and the Activity (MCF7 [1]) was “inactive”.

`COC(=O)CCCCCCCNc1ccc(O)cc1` was tested, and the Activity (MCF7 [1]) was “inactive”.

In the case of `O=C(O)CCCCCCC(=O)Nc1ccc(O)cc1`, the inhibition at 4 µM (MCF7 [2]) is reported as 30%, the Activity (MCF7 [8]) is reported as “Active” and the Activity (PC-3 [9]) is reported as “inactive”.

`CCCCCCCCCC(=O)Nc1ccc(O)cc1` was tested, and the Activity (MCF7 [8]) was “inactive”, the inhibition at 10 µM (PC-3 [10]) was 43% and the Activity (PC-3 [9]) was “Active”.

For `COC(=O)CCCCCCCCCCC(=O)Nc1ccc(O)cc1`, the inhibition at 10 µM (PC-3 [10]) was 10% and the Activity (MCF7 [1]) was “inactive”.

`COC(=O)CCCCCCC(=O)Nc1ccc(O)cc1` was tested, and the Activity (MCF7 [1]) was “inactive”.

In the case of `COC(=O)CCCCCCCCCCCNc1ccc(O)cc1`, the inhibition at 10 µM (PC-3 [10]) is reported as 10% and the Activity (MCF7 [1]) is reported as “inactive”.

With `COC(=O)CCCCCCCCC(=O)Nc1ccc(O)cc1` the Activity (MCF7 [1]) was “inactive”.

With `CCCCCCCCCCCC(=O)Nc1ccc(O)cc1` the Activity (MCF7 [8]) was “inactive”, the inhibition at 10 µM (PC-3 [10]) was 24% and the Activity (PC-3 [9]) was “Active”.

For `CCCCCCCCCCNc1ccc(O)cc1`, the inhibition at 4 µM (MCF7 [2]) was 31%, the Activity (PC-3 [3]) was “Dose-Dependent Effect” and the Activity (MCF7 [4]) was “Dose-Dependent Effect”. For the same molecule, the inhibition at 10 µM (MCF7 [5]) was 51% and the inhibition at 1 µM (PC-3 [6]) was 65%.

`CC1=C(/C=C/C(C)=C/C=C/C(C)=C/C(=O)O)C(C)(C)CCC1` [TRETINOIN] was tested, and the inhibition at 4 µM (MCF7 [2]) was 37% and the inhibition at 4 µM (PC-3 [11]) was 18%.

For `O=C(O)CCCCCCCNc1ccc(O)cc1`, the Activity (PC-3 [7]) was “inactive” and the Activity (MCF7 [1]) was “inactive”.

In the case of `CCCCCCCCCCCCNc1ccc(O)cc1`, the inhibition at 4 µM (MCF7 [2]) is reported as 61%, the Activity (PC-3 [3]) is reported as “Dose-Dependent Effect” and the Activity (MCF7 [4]) is reported as “Dose-Dependent Effect”. It also gave an inhibition at 10 µM (MCF7 [5]) of 73% and an inhibition at 1 µM (PC-3 [6]) of 91%.

With `O=C(O)CCCCCCCCC(=O)Nc1ccc(O)cc1` the inhibition at 4 µM (MCF7 [2]) was 28%, the Activity (MCF7 [8]) was “Active” and the Activity (PC-3 [9]) was “inactive”.

`O=C(O)CCCCCCCCCCC(=O)Nc1ccc(O)cc1` was tested, and the inhibition (PC-3 [12]) was 35%, the Activity (MCF7 [13]) was “inactive” and the Activity [14] was “inactive”. The inhibition at 4 µM (MCF7 [2]) was 40%, the Activity (MCF7 [15]) was “inactive” and the “fold change (FC)” value (PC-3 [16]) was 1.5. The Activity (MCF7 [8]) was “Active”, the inhibition at 10 µM (PC-3 [10]) was 70% and the Activity (MCF7 [17]) was “inactive”. The Activity [18] was “inactive”, the “fold change (FC)” value (MCF7 [19]) was 1.6 and the Activity (MCF7 [20]) was “inactive”. For the same molecule, the inhibition (PC-3 [21]) was “inactive”, the inhibition (MCF7 [22]) was “inactive” and the Activity (PC-3 [23]) was “inactive”. For the same molecule, the inhibition (MCF7 [24]) was “Active”, the inhibition at 4 µM (PC-3 [11]) was 54% and the Activity (PC-3 [25]) was “inactive”. The Activity (PC-3 [26]) was “inactive” and the Activity (PC-3 [27]) was “inactive”.

In the case of `O=C(O)CCCCCCCCCNc1ccc(O)cc1`, the Activity (PC-3 [7]) is reported as “inactive” and the Activity (MCF7 [1]) is reported as “inactive”.

With `CCCCCCCC(=O)Nc1ccc(O)cc1` the Activity (MCF7 [8]) was “inactive”, the inhibition at 10 µM (PC-3 [10]) was 45% and the Activity (PC-3 [9]) was “Active”.

Reference: ChEMBL document CHEMBL5260861, “Examination of aminophenol-containing compounds designed as antiproliferative agents and potential atypical retinoids” (2023)
